# Source: PubChem BioAssay (SRMLSC)
# Fibroblast inh: antiproliferative effect on LL 47 fibroblasts – human, LL 47 cells, CellTiter-Glo luminescence, primary screen | LL 47 human lung fibroblast viability, ATP luminescence; stronger effect = lower value | viability, % at 10 µM | 1.1% of 85,000 active;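 active means viability at or below 50% in the single dose screen; inactive means viability above 50%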;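 further: compound exposure lasted 72 h before the ATP readout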
#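 Benchmarks: Cell-only wells, no compound | Test system: LL 47 human lung fibroblasts, passage 12 or lower | Input: 1,150 cells/well | Measured by: CellTiter-Glo luminescence measuring cellular ATP | Medium: IMEM, 15% FBS supplement | Schedule: Overnight attachment after seeding, then 72 h compound exposure at 37 °C | Doses: Compound addition at 0.1% DMSO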
# HCT116 PTEN-null: growth suppression of PTEN-null HCT116, primary screen, cell-based, CellTiter-Glo; HCT116 PTEN-null viability, 60 h; stronger effect = lower value; 1.2% of 140,000 active; viability, % at 10 µM;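 active means viability at or below a set limit, 4 SD under the median of all tested compounds, cut at about 3.7% in these data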;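 further: PTEN knockout HCT116 line with beta catenin targeted HCT116 as companion control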
# H69AR inhibit: proliferation blockers of H69AR lung cancer cells, primary screen, cell-based, human, 86K library | 6% of 85,000 active | viability, % at 10 µM | H69AR lung tumor viability, ATP luminescence, 72 h; stronger effect = lower value;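 active means viability at or below 40%; inactive means viability above 40%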;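 further: multidrug resistant small cell line overexpressing MRP-1 efflux transporter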
# bCat KO growth: primary screen for growth suppressors in beta-catenin knockout HCT116 cells (colon tumor, human) | viability, % at 10 µM | HCT116 beta-catenin knockout viability, CellTiter-Glo, 60 h; stronger effect = lower value | AID 818, 2007 | 1.5% of 140,000 active;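 active means viability at or under a set limit, the compound median less 4 SD, cut at about 6% in these data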
# HUVEC prolif 384: inhibitors of HUVEC proliferation, primary screen, cell-based, 384-well; CellTiter-Glo luminescence, 72 h; stronger effect = lower value; viability, % at 10 µM (by protocol); 1.1% of 86,000 active; AID 648, 2007;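 active means viability at or below 30%; inactive means viability above 30%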
# A number is an active result; i = inactive; nt = not tested or not shown. The entries come from a sample that favours hits as a whole.
SMILES,Fibroblast inh,HCT116 PTEN-null,H69AR inhibit,bCat KO growth,HUVEC prolif 384
O=C(CSc1nnc(-c2cccnc2)n1-c1ccccc1)Nc1ccccc1,i,i,i,i,i
Nc1nc(Cl)nc2c1ncn2[C@@H]1O[C@H](CO)[C@@H](O)[C@H]1O,i,i,17.7,i,i
C=CCN(CC=C)C(=S)NCCc1ccc(OC)c(OC)c1,nt,i,nt,i,nt
O=C1C(=O)c2ccc(-c3ccccc3)cc2-c2ccccc21,2.7,0.1,1.5,0.1,2.2
CCC(NC(=O)N(Cc1ccccc1)Cc1ccc2c(c1)OCO2)(C(F)(F)F)C(F)(F)F,i,i,37,i,i
CCCOc1ccc(OCCOCCN2CCc3ccccc3C2)cc1,nt,i,nt,i,nt
C/C(Cl)=C/Cn1c(SCC(C)C)nc2c1c(=O)[nH]c(=O)n2C,i,nt,35.3,nt,i
COC(=O)c1ccccc1NC(=O)c1cc([N+](=O)[O-])nn1Cc1ccccc1,nt,i,nt,i,nt
Cc1ccc(NC(=O)/C=C/c2ccc([N+](=O)[O-])s2)c(C)c1,nt,1.1,nt,2.6,nt
Cc1ccc(NC(=O)CSc2nc(-c3ccco3)cc(C(F)(F)F)n2)cc1C,i,i,22,i,i
O=S(=O)(c1ccc2nc(SCc3ccc(Cl)cc3)[nH]c2c1)N1CCOCC1,nt,i,nt,i,nt
O=C(CCc1ccccc1)Nc1c(F)cccc1F,i,nt,i,nt,i
CCOC(=O)/C(=C\c1cn(C)c2ccccc12)[N+](=O)[O-],nt,i,nt,i,nt
O=C(CSc1nc(-c2ccco2)cc(C(F)(F)F)n1)Nc1ccc2c(c1)CCC2,i,i,21,i,i
CNC(=O)c1ccc(-c2sc3nc(N4CCOCC4)c4c(c3c2N)CCCC4)o1,i,i,21,i,i
COC(=O)c1sc(NC(C)=O)c(C(=O)OC)c1C,i,i,i,i,i
CC1=CC(C)(C)N2C(=O)C3(C(C#N)=C(N)OC4=C3C(=O)CCC4)c3c(C)c(C)cc1c32 (stereo not given),nt,i,nt,i,nt
CCOc1ccc2nc(NC(=O)C3CCCN(S(=O)(=O)c4cccs4)C3)sc2c1 (stereo not given),i,i,i,i,i
COc1ccc(C(=O)Cn2c(C(=O)/C=C/c3ccccc3)nc3ccccc32)cc1,nt,3.7,nt,2.4,nt
Cc1ccc(-c2nnn(CC(=O)N(c3ccc(F)cc3)C(C(=O)NC3CCCC3)c3ccco3)n2)o1 (stereo not given),i,i,i,i,i
CCOC(=O)c1ccc(NC(=O)C2CCCN(S(=O)(=O)c3ccc(F)cc3)C2)cc1 (stereo not given),i,i,19.5,i,i
Cc1nn(-c2ccccc2)c(Cl)c1C(=O)N(C)c1nc(-c2ccc(F)cc2)cs1,nt,i,nt,i,nt
CC1(c2ccccc2)CC(C)(C)N2C(=O)C3(C(C#N)=C(N)Oc4cc(O)ccc43)c3cccc1c32 (stereo not given),i,1.5,i,1.4,12.9
C=CCOc1cccc(C2c3c(oc4ccc(F)cc4c3=O)C(=O)N2CCCN2CCOCC2)c1 (stereo not given),i,nt,i,nt,i
CCOC(=O)c1c(NC(=O)C2COc3ccccc3O2)sc2c1CC(C)(C)NC2(C)C (stereo not given),nt,0.7,nt,2.3,nt
SMILES,Fibroblast inh,HCT116 PTEN-null,H69AR inhibit,bCat KO growth,HUVEC prolif 384
Clc1ccc(OCc2nc(-c3ccccn3)n[nH]2)cc1,i,i,2.2,i,i
C=CCn1c(SC(C)C(=O)NCCC2=CCCCC2)nc2ccccc2c1=O (stereo not given),i,i,i,i,i
N#C/C(=C/c1ccc(Br)o1)C(N)=O,i,i,33.0,i,i
COc1ccc2nc(SCC(=O)Nc3ccc(S(=O)(=O)N4CCCC4)cc3)c(C#N)cc2c1,i,i,6.0,i,i
CC1(C)Oc2ccccc2OC1(O)c1ccc2ccccc2n1 (stereo not given),nt,i,nt,i,nt
CCOC(=O)C1(N(CC)CC)Sc2cc(C)ccc2NC1=O (stereo not given),i,i,15.5,i,i
COC(=O)C(NNc1ccccc1)(NC(=O)c1cccc(F)c1)C(F)(F)F (stereo not given),nt,i,nt,i,nt
COc1ccc(O)c(-c2cc(-c3cccc(Br)c3)n[nH]2)c1,i,i,35.6,i,i
Cc1ccc(-n2nc(C)c(C3C(C#N)=C(N)OC4=C3C(=O)CCC4)c2Cl)cc1 (stereo not given),i,nt,i,nt,i
Nc1nc(-c2ccccc2)cc(-c2ccccc2O)n1,i,i,i,i,16.6
Cc1ccc(NC(=O)COc2ccc(/C=C3/SC(=Nc4ccccc4)N(Cc4cccnc4)C3=O)cc2)cc1,nt,2.2,nt,2.7,nt
CC(C)Cn1cnc2c(c(-c3ccccc3)c(-c3ccccc3)n2Cc2ccco2)c1=N,3.1,3.0,1.1,2.8,2.5
CCCCCCCCNC(C)C(O)c1ccc(SC(C)C)cc1 (stereo not given),4.0,1.3,1.7,1.6,2.6
Cc1ccc(OCCN2CCN(CC(O)Cn3c4ccccc4c4ccccc43)CC2)cc1 (stereo not given),nt,1.4,nt,1.2,nt
CC(=O)Nc1nnc(SCc2ccccc2F)s1,i,i,i,i,i
CN(C)c1ccc(C(=O)c2ccc(N(C)C)c3ccccc23)cc1,44.1,i,35.8,i,i
CN(CC(=O)NC(=O)NCc1ccccc1)Cc1cccc(Cl)c1Cl,nt,i,nt,i,nt
CCOC(=O)Cn1c(=O)oc2cc(S(=O)(=O)Nc3cccc(C)c3)ccc21,i,i,i,5.2,i
COc1cccc(-c2cc(C(=O)Nc3cccnc3)no2)c1,i,i,i,i,i
Cc1cc(C)c(COc2ccc(/C=N/n3c(C)n[nH]c3=S)cc2)c(C)c1,nt,i,nt,i,nt
O=C(Nc1ncc(S(=O)(=O)c2ccc([N+](=O)[O-])cc2)s1)c1cccc2ccccc12,nt,i,nt,i,nt
CSc1nc(Oc2ccc3ccccc3c2)c2ccccc2n1,nt,i,nt,i,nt
CCc1cc2c(=O)c(-c3ccc4c(c3)OCCO4)coc2cc1OC(=O)c1ccco1,i,i,15,i,i
Cc1cc(NC(=O)CSc2nc3ccccc3c(=O)n2C2CCCC2)no1,i,i,29,i,i
CCN(CC)S(=O)(=O)c1cccc(-c2nnc(SCCCC(=O)c3ccccc3)o2)c1,i,i,32.0,i,i
SMILES,Fibroblast inh,HCT116 PTEN-null,H69AR inhibit,bCat KO growth,HUVEC prolif 384
CCOC(=O)CN1NC2(CCCC(C)C2)NC1=S (stereo not given),i,i,i,i,i
Cc1cccc2cc(CN(Cc3ccco3)C(c3nnnn3CCc3ccccc3)C(C)C)c(=O)[nH]c12 (stereo not given),nt,i,i,i,i
O=S(=O)(c1ccc2nc(-c3ccccc3)[nH]c2c1)N1CCN(c2ccc(Cl)cc2)CC1,nt,0.8,nt,0.9,nt
COc1ccc(S(=O)(=O)Nc2cc(Sc3ncn[nH]3)c(O)c3ccccc23)cc1,nt,2.5,nt,1.7,nt
O=C(Nc1ccc(C(O)(C(F)(F)F)C(F)(F)F)cc1)c1ccc(Cl)c([N+](=O)[O-])c1,nt,1.8,nt,1.6,nt
CCCSc1nc2c(cnn2-c2ccc(C)cc2)c(=O)[nH]1,i,i,13,i,11
O=C(CN(Cc1ccc2c(c1)OCO2)C(=O)CNS(=O)(=O)c1ccccc1)NCc1ccco1,i,i,i,i,i
CCCCS(=O)(=O)NC1=NCN(CCOC(=O)c2ccccc2)CN1,i,nt,i,nt,i
